Experiment [1] relates to MEF. Put plainly: Downregulation of Gli transcription in Sufu-/- MEF cells by immunoblot analysis. Particulars: Mus musculus. In kind it is functional, cell-based. A digest of the protocol:
(§1)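 Sufu−/− MEFs exposed to DMSO or 1 uM of JQ1, GDC-0449, LDE225 or SANT-1; RIPA lysis 30min on ice, cleared 13000rpm 15min 4°C; SDS-PAGE immunoblot with anti-GLI1, β-tubulin as loading control.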

For experiment [2], the system named is Medulloblastoma cell. The experiment in a line: Induction of apoptosis in mouse wildtype SMO expressing medulloblastoma cells assessed as late apoptotic cells by annexin-V/PI staining based flow cytometric analysis (reference value: 2.5%).
Experiment [3] relates to Medulloblastoma cell. The experiment in a line: Antitumor activity in […] medulloblastoma expressing wildtype SMO […] in NSG mouse assessed as reduction in tumor growth at 100 mg/kg/day, po. In kind it is functional, organism-based. A digest of the protocol: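 Flank allografts: 2x10e6 SmoWT-MB cells per flank (both flanks) in 4-6 week NSG mice; randomized after engraftment to vehicle, GDC-0449 100 mg/kg PO qd or JQ1 50 mg/kg IP qd, dosed until euthanasia required; caliper tumor measurement; group means ± S.E.M.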

Experiment [4] deals with Bromodomain-containing protein 4 (Mus musculus) (UniProt Q9ESU6). The experiment in a line: Inhibition of BRD4 in mouse Hh-Light2 cells assessed as inhibition in Gli1 protein level by immunoblot analysis.
The subject of experiment [5] is Medulloblastoma cell. Put plainly: Antitumor activity in […] medulloblastoma cells expressing SmoD477G mutant […] in NSG mouse assessed as reduction in tumor growth at 100 mg/kg/day, po. In kind it is functional, organism-based.
The test system of experiment [6] is Medulloblastoma cell. Put plainly: Induction of apoptosis in mouse wildtype SMO expressing medulloblastoma cells assessed as necrotic cells by annexin-V/PI staining based flow cytometric analysis (reference value: 22%).
Experiment [7] has as its target Zinc finger protein GLI2 (Homo sapiens) (UniProt P10070). Put plainly: Inhibition of human GLI2 expressed in Hh-Light2 cells assessed as reduction in Gli1 mRNA expression level by qRT-PCR analysis. In kind it is cell-based. A digest of the protocol: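 Hh-Light2 cells transiently transfected (Turbofect) with full-length murine HA-Gli2-FL or N-terminally truncated human Myc-GLI2-DN; drugs (1 uM JQ1, GDC-0449, LDE225 or SANT-1) added 24hr post-transfection; Gli1 mRNA by SYBR Green qRT-PCR; mean of triplicates ± SD.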

The test system of experiment [8] is Medulloblastoma cell. Put plainly: Induction of apoptosis in human wildtype SMO expressing medulloblastoma cells assessed as early apoptotic cells by annexin-V/PI staining based flow cytometric analysis (reference value: 0.59%). In kind it is functional.
In experiment [9] the test system is Medulloblastoma cell. The experiment in a line: Antiproliferative activity against in […] medulloblastoma cells expressing SmoWT-MB cells from mouse assessed as cell proliferation by EdU analysis. In kind it is functional, cell-based. The procedure, abridged:
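SmoWT-MB cells given 0.1uM GDC-0449 or LDE225 (or JQ1 1 uM); 10uM EdU added for final 6-8hrs; EdU+ cells detected by Click-iT flow cytometry or imaging, DAPI counterstain; proliferation index = EdU+/DAPI+ cells; group means ± SD.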

Experiment [10] addresses Bromodomain-containing protein 4 (Mus musculus) (UniProt Q9ESU6). Put plainly: Inhibition of BRD4 in mouse Hh-Light2 cells assessed as Gli1 mRNA level by qRT-PCR analysis.
The test system of experiment [11] is Medulloblastoma cell. Put plainly: Induction of apoptosis in human wildtype SMO expressing medulloblastoma cells assessed as viable cells by annexin-V/PI staining based flow cytometric analysis (reference value: 74.9%). In kind it is functional.
The subject of experiment [12] is MEF. The experiment in a line: Downregulation of Gli1 protein expression in Sufu-/- MEF cells by immunoblot analysis. In kind it is functional, cell-based. To be noted: Mus musculus. The procedure, abridged:
as §1

Calls of active or inactive are those of the source. No cut-off for these calls is given here.

Sequence of Zinc finger protein GLI2 (Homo sapiens) (P10070 whole entry, the tested form may be a part): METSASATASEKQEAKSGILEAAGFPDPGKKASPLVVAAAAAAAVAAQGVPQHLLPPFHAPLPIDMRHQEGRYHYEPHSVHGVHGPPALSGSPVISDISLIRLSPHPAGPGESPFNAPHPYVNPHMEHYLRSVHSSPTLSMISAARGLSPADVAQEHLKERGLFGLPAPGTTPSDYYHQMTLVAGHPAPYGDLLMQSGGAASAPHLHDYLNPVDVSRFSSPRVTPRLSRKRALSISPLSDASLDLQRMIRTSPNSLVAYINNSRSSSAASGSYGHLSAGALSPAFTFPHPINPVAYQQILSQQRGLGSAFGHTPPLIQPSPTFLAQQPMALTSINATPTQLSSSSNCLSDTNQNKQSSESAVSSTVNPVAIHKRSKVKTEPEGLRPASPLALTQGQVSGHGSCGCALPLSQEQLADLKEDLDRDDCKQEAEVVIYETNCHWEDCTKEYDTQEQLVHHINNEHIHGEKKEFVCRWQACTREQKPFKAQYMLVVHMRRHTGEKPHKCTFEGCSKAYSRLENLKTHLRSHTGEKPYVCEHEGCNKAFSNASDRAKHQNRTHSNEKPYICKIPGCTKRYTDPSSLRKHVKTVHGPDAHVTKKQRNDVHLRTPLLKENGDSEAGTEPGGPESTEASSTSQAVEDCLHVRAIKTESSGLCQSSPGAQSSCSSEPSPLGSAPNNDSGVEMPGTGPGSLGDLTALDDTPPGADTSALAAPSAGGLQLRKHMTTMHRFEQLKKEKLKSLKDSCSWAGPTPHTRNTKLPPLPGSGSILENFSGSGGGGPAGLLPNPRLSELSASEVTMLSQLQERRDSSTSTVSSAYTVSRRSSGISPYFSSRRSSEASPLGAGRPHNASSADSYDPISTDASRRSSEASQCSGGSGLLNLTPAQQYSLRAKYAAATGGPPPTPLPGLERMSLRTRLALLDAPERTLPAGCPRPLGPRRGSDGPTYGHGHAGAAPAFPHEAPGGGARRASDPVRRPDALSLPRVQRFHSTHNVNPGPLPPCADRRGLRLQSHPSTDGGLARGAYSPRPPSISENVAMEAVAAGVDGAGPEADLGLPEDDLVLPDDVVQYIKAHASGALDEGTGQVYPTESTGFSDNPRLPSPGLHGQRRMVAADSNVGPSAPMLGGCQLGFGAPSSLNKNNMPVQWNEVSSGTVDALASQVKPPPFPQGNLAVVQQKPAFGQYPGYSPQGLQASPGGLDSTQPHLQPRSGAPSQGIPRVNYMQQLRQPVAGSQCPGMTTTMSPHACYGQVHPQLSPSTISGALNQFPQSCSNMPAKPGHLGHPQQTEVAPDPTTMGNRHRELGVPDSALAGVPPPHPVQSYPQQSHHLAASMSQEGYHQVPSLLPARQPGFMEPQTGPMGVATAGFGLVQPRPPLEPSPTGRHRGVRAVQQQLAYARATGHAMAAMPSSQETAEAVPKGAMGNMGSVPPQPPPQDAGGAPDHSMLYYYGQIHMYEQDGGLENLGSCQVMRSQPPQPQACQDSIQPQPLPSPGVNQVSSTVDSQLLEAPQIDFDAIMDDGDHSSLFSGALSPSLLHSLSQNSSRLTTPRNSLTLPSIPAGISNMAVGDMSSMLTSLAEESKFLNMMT

With `CS(=O)(=O)c1ccc(C(=O)Nc2ccc(Cl)c(-c3ccccn3)c2)c(Cl)c1` [VISMODEGIB], the outcome in the experiment with MEF [1], in the experiment on Medulloblastoma cell [5] and in the experiment with MEF [12] was inactive. In addition, the Activity with Medulloblastoma cell [2] worked out at 6.98%; with Medulloblastoma cell [6] it was 51.2%; in the experiment on Medulloblastoma cell [8], 1.01%; in the experiment on Medulloblastoma cell [11] it was 40.8%. The outcome with Medulloblastoma cell [3] and with Medulloblastoma cell [9] was Active. In addition, the inhibition result in [4] and in experiment [10] was “Active” in each case. Also, the inhibition entry in experiment [7] was “inactive”.
